Data as given in ChEMBL document CHEMBL4610035, “Synthesis and biological evaluation of novel 3-benzylcoumarin-imidazolium salts” (Bioorg Med Chem Lett, 2020).
pIC50: −log10 of the molar value.

Tests used:
[1] = test system: HL-60; assay: Antiproliferative activity against human HL60 cells assessed as growth inhibition incubated up to 4 days by MTS assay; type: functional, cell-based; conditions: HL-60, 96 h
Outline: (§1)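 Five human tumour cell lines were assayed by MTS. IC50 is the compound concentration that cuts optical density of treated cells by 50% relative to untreated cells. Mean of three independent determinations.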

[2] = test system: SMMC-7721; assay: Antiproliferative activity against human SMMC7721 cells assessed as growth inhibition incubated up to 4 days by MTS assay; type: functional, cell-based; conditions: SMMC-7721, 96 h; outline: as §1
[3] = test system: A549; assay: Antiproliferative activity against human A549 cells assessed as growth inhibition incubated up to 4 days by MTS assay; type: functional, cell-based; conditions: A549, 96 h; outline: as §1
[4] = test system: MCF7; assay: Antiproliferative activity against human MCF7 cells assessed as growth inhibition incubated up to 4 days by MTS assay; type: functional, cell-based; conditions: MCF7, 96 h; outline: as §1
[5] = test system: SW480; assay: Antiproliferative activity against human SW480 cells assessed as growth inhibition incubated up to 4 days by MTS assay; type: functional, cell-based; conditions: SW480, 96 h; outline: as §1
[6] = test system: SW480; assay: Potency index, ratio of cisplatin IC50 to compound IC50 for antiproliferative activity against human SW480 cells assessed as growth inhibition; type: functional
[7] = test system: MCF7; assay: Potency index, ratio of cisplatin IC50 to compound IC50 for antiproliferative activity against human MCF7 cells assessed as growth inhibition; type: functional

| SMILES | pIC50 [1] | pIC50 [2] | pIC50 [3] | pIC50 [4] | pIC50 [5] | Ratio IC50 [6] | Ratio IC50 [7] |
| --- | --- | --- | --- | --- | --- | --- | --- |
| O=C(C[n+]1ccn(C(c2ccccc2)c2cc3ccccc3oc2=O)c1)c1ccc(C(F)(F)F)cc1 (stereo not given) | < 4.70 | < 4.70 | < 4.70 | < 4.70 | < 4.70 | – | – |
| O=c1oc2ccccc2cc1C(c1ccccc1)n1cnc2ccccc21 (stereo not given) | < 4.70 | < 4.70 | < 4.70 | < 4.70 | < 4.70 | – | – |
| Cc1cc2c(cc1C)[n+](CC(=O)c1ccc(C(F)(F)F)cc1)cn2C(c1ccccc1)c1cc2ccccc2oc1=O (stereo not given) | 5.06 | 5.02 | 4.93 | 5.18 | 5.09 | – | – |
| Cc1nc2ccccc2n1C(c1ccccc1)c1cc2ccccc2oc1=O (stereo not given) | < 4.70 | < 4.70 | < 4.70 | < 4.70 | < 4.70 | – | – |
| O=C(C[n+]1cn(C(c2ccccc2)c2cc3ccccc3oc2=O)c2ccccc21)c1ccccc1 (stereo not given) | 4.73 | < 4.70 | < 4.70 | 5.29 | 5.20 | – | – |
| Cc1n(C(c2ccccc2)c2cc3ccccc3oc2=O)c2ccccc2[n+]1CC(=O)c1ccccc1 (stereo not given) | < 4.70 | < 4.70 | < 4.70 | < 4.70 | < 4.70 | – | – |
| O=C(C[n+]1ccn(C(c2ccccc2)c2cc3ccccc3oc2=O)c1)c1ccccc1 (stereo not given) | < 4.70 | < 4.70 | < 4.70 | < 4.70 | < 4.70 | – | – |
| Cc1n(C(c2ccccc2)c2cc3ccccc3oc2=O)c2ccccc2[n+]1CC(=O)c1ccc(Br)cc1 (stereo not given) | < 4.70 | < 4.70 | < 4.70 | < 4.70 | < 4.70 | – | – |
| O=c1oc2ccccc2cc1C(c1ccccc1)n1ccnc1 (stereo not given) | < 4.70 | < 4.70 | < 4.70 | < 4.70 | < 4.70 | – | – |
| Cc1cc2ncn(C(c3ccccc3)c3cc4ccccc4oc3=O)c2cc1C (stereo not given) | < 4.70 | < 4.70 | < 4.70 | < 4.70 | < 4.70 | – | – |
| COc1ccc(C(=O)C[n+]2ccn(C(c3ccccc3)c3cc4ccccc4oc3=O)c2)cc1 (stereo not given) | < 4.70 | < 4.70 | < 4.70 | < 4.70 | < 4.70 | – | – |
| O=C(C[n+]1ccn(C(c2ccccc2)c2cc3ccccc3oc2=O)c1)c1ccc(Br)cc1 (stereo not given) | < 4.70 | < 4.70 | < 4.70 | < 4.70 | < 4.70 | – | – |

The next molecules have a higher pIC50 [1] than those just listed; values first:

| pIC50 [1] | pIC50 [2] | pIC50 [3] | pIC50 [4] | pIC50 [5] | SMILES | Ratio IC50 [6] | Ratio IC50 [7] |
| --- | --- | --- | --- | --- | --- | --- | --- |
| 5.15 | 5.05 | < 4.70 | 5.76 | 5.32 | COc1ccc(C(=O)C[n+]2cn(C(c3ccccc3)c3cc4ccccc4oc3=O)c3ccccc32)cc1 (stereo not given) | – | – |
| 5.43 | 5.16 | 5.07 | 5.92 | 5.46 | COc1ccc(C(=O)C[n+]2c(C)n(C(c3ccccc3)c3cc4ccccc4oc3=O)c3ccccc32)cc1 (stereo not given) | – | – |
| 5.11 | < 4.70 | < 4.70 | 5.09 | 5.04 | Cc1n(C(c2ccccc2)c2cc3ccccc3oc2=O)c2ccccc2[n+]1CC(=O)c1ccc(C(F)(F)F)cc1 (stereo not given) | – | – |
| 5.35 | 5.21 | 5.15 | 5.89 | 5.81 | O=C(C[n+]1cn(C(c2ccccc2)c2cc3ccccc3oc2=O)c2ccccc21)c1ccc(C(F)(F)F)cc1 (stereo not given) | – | – |
| 5.38 | 5.24 | 5.04 | 5.89 | 5.83 | O=C(C[n+]1cn(C(c2ccccc2)c2cc3ccccc3oc2=O)c2ccccc21)c1ccc2ccccc2c1 (stereo not given) | – | – |
| 5.08 | 4.94 | 4.80 | 5.55 | 5.22 | Cc1n(C(c2ccccc2)c2cc3ccccc3oc2=O)c2ccccc2[n+]1CC(=O)c1ccc2ccccc2c1 (stereo not given) | – | – |
| 5.28 | < 4.70 | < 4.70 | 4.90 | < 4.70 | O=C(C[n+]1ccn(C(c2ccccc2)c2cc3ccccc3oc2=O)c1)c1ccc(-c2ccccc2)cc1 (stereo not given) | – | – |
| 5.32 | 5.14 | 4.91 | 5.38 | 5.91 | Cc1cc2c(cc1C)[n+](CC(=O)c1ccccc1)cn2C(c1ccccc1)c1cc2ccccc2oc1=O (stereo not given) | – | – |
| 5.36 | < 4.70 | < 4.70 | 5.14 | 5.10 | O=C(C[n+]1ccn(C(c2ccccc2)c2cc3ccccc3oc2=O)c1)c1ccc2ccccc2c1 (stereo not given) | – | – |
| 5.54 | 5.33 | 5.13 | 6.02 | 5.79 | O=C(C[n+]1cn(C(c2ccccc2)c2cc3ccccc3oc2=O)c2ccccc21)c1ccc(-c2ccccc2)cc1.[Br-] (stereo not given) | 4.9 | 10.2 |
| 5.56 | 5.30 | 5.29 | 5.54 | 5.54 | Cc1n(C(c2ccccc2)c2cc3ccccc3oc2=O)c2ccccc2[n+]1CC(=O)c1ccc(-c2ccccc2)cc1 (stereo not given) | – | – |
| 5.23 | 5.09 | 4.92 | 5.91 | 5.78 | O=C(C[n+]1cn(C(c2ccccc2)c2cc3ccccc3oc2=O)c2ccccc21)c1ccc(Br)cc1 (stereo not given) | – | – |
| 5.61 | 5.38 | 5.31 | 5.64 | 6.70 | Cc1cc2c(cc1C)[n+](CC(=O)c1ccc(Br)cc1)cn2C(c1ccccc1)c1cc2ccccc2oc1=O.[Br-] (stereo not given) | 40 | – |
| 5.81 | 5.33 | 5.25 | 5.80 | 6.44 | COc1ccc(C(=O)C[n+]2cn(C(c3ccccc3)c3cc4ccccc4oc3=O)c3cc(C)c(C)cc32)cc1.[Br-] (stereo not given) | 22.2 | 6.2 |
| 5.68 | 5.72 | 5.67 | 5.78 | 5.10 | Cc1cc2c(cc1C)[n+](CC(=O)c1ccc(-c3ccccc3)cc1)cn2C(c1ccccc1)c1cc2ccccc2oc1=O (stereo not given) | – | – |
